Assay results reported in ChEMBL document CHEMBL4414561, “Cholinesterase Inhibitory Arisugacins L-Q from a Penicillium sp. Isolate Obtained through a Citizen Science Initiative and Their Activities in a Phenotype-Based Zebrafish Assay” (J Nat Prod, 2019).
Activity calls are given as the source filed them. The rule behind the calls is not given here.

Experiments:
Danio rerio [1] = organism: Danio rerio; test: Induction of paralysis in AB/TU zebra fish at 5 uM treated at 7 hpf and measured after 72 hrs; format: functional, organism-based
In short: (§1)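 Embryos exposed from 7 h postfertilization and scored for paralysis at 72 hpf. Value is the lowest concentration giving paralysis; […]. Pure compounds come from 10 mM DMSO stocks, with further dilutions made in DMSO.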

[2] = molecular target: Acetylcholinesterase (Electrophorus electricus) (UniProt O42275); test: Inhibition of electric eel AChE at 50 uM incubated for 15 mins by Ellman's method relative to control
Sequence of Acetylcholinesterase (Electrophorus electricus) (O42275 24-633 limits assumed): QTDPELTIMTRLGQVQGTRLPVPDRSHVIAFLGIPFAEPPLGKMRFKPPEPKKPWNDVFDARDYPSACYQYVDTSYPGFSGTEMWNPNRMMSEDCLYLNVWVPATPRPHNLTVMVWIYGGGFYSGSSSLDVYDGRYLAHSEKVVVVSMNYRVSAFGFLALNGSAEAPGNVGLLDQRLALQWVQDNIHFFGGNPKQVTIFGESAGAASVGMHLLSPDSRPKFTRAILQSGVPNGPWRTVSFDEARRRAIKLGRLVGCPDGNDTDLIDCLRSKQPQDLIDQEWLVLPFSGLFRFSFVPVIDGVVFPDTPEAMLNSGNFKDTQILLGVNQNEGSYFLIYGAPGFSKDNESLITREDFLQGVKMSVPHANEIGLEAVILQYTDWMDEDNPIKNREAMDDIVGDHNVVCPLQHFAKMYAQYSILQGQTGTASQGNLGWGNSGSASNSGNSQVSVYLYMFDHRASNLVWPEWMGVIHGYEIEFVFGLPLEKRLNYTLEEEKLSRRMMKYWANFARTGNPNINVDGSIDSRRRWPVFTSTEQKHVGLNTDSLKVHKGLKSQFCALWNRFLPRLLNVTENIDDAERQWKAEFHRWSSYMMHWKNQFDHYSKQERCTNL
In short: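 Colorimetric kit assay with Electrophorus electricus AChE. Compound is incubated with enzyme for 15 min. Assay buffer containing AChE substrate and DTNB is then added, and absorbance is read at 0 and 15 min. Single-point screen at 50 μM; IC50 also determined.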

[3] = molecular target: Cholinesterase (Equus caballus) (UniProt P81908); test: Inhibition of equine serum BChE at 50 uM using S-butyrylthiocholine iodide as substrate incubated for 15 mins by Ellman's method relative to control
Sequence of Cholinesterase (Equus caballus) (P81908 whole entry): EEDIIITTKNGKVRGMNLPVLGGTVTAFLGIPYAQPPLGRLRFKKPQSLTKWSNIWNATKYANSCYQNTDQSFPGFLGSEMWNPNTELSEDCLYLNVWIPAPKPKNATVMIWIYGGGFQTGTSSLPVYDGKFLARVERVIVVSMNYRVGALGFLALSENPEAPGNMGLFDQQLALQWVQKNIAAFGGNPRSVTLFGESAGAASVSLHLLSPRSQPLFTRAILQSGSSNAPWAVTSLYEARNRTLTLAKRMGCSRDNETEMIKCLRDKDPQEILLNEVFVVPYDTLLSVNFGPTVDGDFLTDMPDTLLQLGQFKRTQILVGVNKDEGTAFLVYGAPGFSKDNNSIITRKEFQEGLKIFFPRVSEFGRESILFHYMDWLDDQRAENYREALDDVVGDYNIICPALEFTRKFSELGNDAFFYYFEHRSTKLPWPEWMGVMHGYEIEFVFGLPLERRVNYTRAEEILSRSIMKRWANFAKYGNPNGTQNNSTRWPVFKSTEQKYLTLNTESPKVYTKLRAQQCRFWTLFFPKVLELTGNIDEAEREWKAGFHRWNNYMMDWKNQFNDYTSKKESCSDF
In short: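 Same colorimetric kit with equine serum butyrylcholinesterase and S-butyrylthiocholine iodide substrate plus DTNB. Compound is preincubated with enzyme for 15 min. Absorbance is read at 0 and 15 min after substrate addition. Sample tested at 50 μM.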

Acetylcholinesterase = Acetylcholinesterase (Electrophorus electricus, UniProt O42275); test: Inhibition of electric eel AChE incubated for 15 mins by Ellman's method
Sequence of Acetylcholinesterase (O42275 whole entry): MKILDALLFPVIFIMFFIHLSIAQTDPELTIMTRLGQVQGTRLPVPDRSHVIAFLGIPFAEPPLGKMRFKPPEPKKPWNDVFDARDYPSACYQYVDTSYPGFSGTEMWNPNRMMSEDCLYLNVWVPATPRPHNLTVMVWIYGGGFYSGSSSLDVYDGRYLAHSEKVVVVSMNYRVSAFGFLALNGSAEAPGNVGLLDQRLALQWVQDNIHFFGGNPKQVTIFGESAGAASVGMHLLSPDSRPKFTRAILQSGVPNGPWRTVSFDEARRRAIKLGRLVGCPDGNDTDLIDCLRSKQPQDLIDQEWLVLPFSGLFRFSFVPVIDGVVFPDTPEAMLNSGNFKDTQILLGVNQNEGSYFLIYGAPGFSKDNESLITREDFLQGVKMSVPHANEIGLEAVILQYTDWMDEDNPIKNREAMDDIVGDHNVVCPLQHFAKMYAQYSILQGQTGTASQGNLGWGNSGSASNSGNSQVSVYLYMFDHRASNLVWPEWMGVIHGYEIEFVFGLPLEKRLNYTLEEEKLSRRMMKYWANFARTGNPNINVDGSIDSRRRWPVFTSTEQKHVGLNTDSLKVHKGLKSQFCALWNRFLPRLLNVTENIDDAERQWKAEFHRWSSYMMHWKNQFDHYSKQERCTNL
In short: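 Colorimetric kit assay with Electrophorus electricus AChE. Compound is incubated with enzyme for 15 min. Assay buffer containing AChE substrate and DTNB is then added, and absorbance is read at 0 and 15 min.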

Danio rerio [4] = organism: Danio rerio; test: Induction of paralysis in AB/TU zebra fish at 100 uM treated at 7 hpf and measured after 72 hrs; format: functional, organism-based; in short: as §1
Danio rerio [5] = organism: Danio rerio; test: Induction of paralysis in AB/TU zebra fish at 1 uM treated at 7 hpf and measured after 72 hrs; format: functional, organism-based; in short: as §1
Danio rerio [6] = organism: Danio rerio; test: Induction of paralysis in AB/TU zebra fish at 10 uM treated at 7 hpf and measured after 72 hrs; format: functional, organism-based; in short: as §1
Danio rerio [7] = organism: Danio rerio; test: Induction of paralysis in AB/TU zebra fish at 50 uM treated at 7 hpf and measured after 72 hrs; format: functional, organism-based; in short: as §1

| Structure (SMILES) | Activity (Danio rerio [1]) | inhibition [2] [%] | inhibition [3] [%] | IC50 (Acetylcholinesterase) [µM] | Activity (Danio rerio [4]) | Activity (Danio rerio [5]) | Activity (Danio rerio [6]) | Activity (Danio rerio [7]) |
| --- | --- | --- | --- | --- | --- | --- | --- | --- |
| COc1ccc(-c2cc3c(c(=O)o2)C[C@@H]2[C@@]4(C)CCC(=O)C(C)(C)[C@@H]4CC[C@@]2(C)O3)cc1 | Active | 26.9 | 11.6 | > 100 |  |  |  |  |
| COc1ccc(-c2cc3c(c(=O)o2)C[C@H]2[C@@](C)(CC[C@@]4(O)C(C)(C)[C@@H](O)CC[C@]24C)O3)cc1 |  | 75.4 | 7 |  | inactive |  |  |  |
| COc1ccc(-c2cc3c(c(=O)o2)C[C@]2(O)[C@@]4(C)C(=O)C[C@@H](O)C(C)(C)[C@]4(O)CC[C@@]2(C)O3)cc1 |  | 98 | 0 | 0.191 |  | Active |  |  |
| COc1ccc(-c2cc3c(c(=O)o2)C[C@H]2[C@@]4(C)C=CC(=O)C(C)(C)[C@@H]4CC[C@@]2(C)O3)cc1 | Active | 40.3 | 0 | 66 |  |  |  |  |
| COc1ccc(-c2cc3c(c(=O)o2)C[C@]2(O)[C@@]4(C)CC[C@@H](OC(C)=O)C(C)(C)[C@]4(O)CC[C@@]2(C)O3)cc1 |  | 60.1 | 4.7 |  |  |  | Active |  |
| COc1ccc(-c2cc3c(c(=O)o2)C[C@H]2[C@@](C)(CC[C@@]4(O)C(C)(C)C(=O)CC[C@]24C)O3)cc1 | Active | 95.1 | 32.6 | 1.4 |  |  |  |  |
| COc1ccc(-c2cc3c(c(=O)o2)C[C@]2(O)[C@@]4(C)[C@H](O)C[C@@H](O)C(C)(C)[C@]4(O)CC[C@@]2(C)O3)cc1 |  | 29.2 | 0 | > 100 | inactive |  |  |  |
| COc1ccc(-c2cc3c(c(=O)o2)C[C@]2(O)[C@@]4(C)CCC(=O)C(C)(C)[C@]4(O)CC[C@@]2(C)O3)cc1 |  | 96.6 | 9.3 |  | inactive |  |  |  |
| COc1ccc(-c2cc3c(c(=O)o2)C[C@]2(O)[C@@]4(C)CC[C@@H](O)C(C)(C)[C@]4(O)CC[C@@]2(C)O3)cc1 |  | 83.4 | 0 |  | inactive |  |  |  |
| COc1ccc(-c2cc(O)c(C/C=C(\C)CC/C=C(\C)CCC=C(C)C)c(=O)o2)cc1 |  | 4.3 | 0 | > 100 |  |  |  | Active |
| CC(C)NP(=O)(NC(C)C)OP(=O)(NC(C)C)NC(C)C [TETRAISOPROPYL PYROPHOSPHORAMIDE] |  | 1.3 | 15.1 | > 100 | inactive |  |  |  |
| COc1ccc(-c2cc(O)c(C/C=C(\C)CC/C=C(\C)CCC(O)C(C)(C)O)c(=O)o2)cc1 (stereo unspecified) |  | 34.1 | 4.7 | > 100 |  |  | Active |  |
| COP(=S)(OC)SCn1nnc2ccccc2c1=O |  | 12.2 | 3.3 |  |  | Active |  |  |
| CNC(=O)Oc1ccc2c(c1)[C@]1(C)CCN(C)[C@@H]1N2C |  | 99.8 | 93.2 |  | Active |  |  |  |
| COc1ccc(-c2cc3c(c(=O)o2)C[C@]2(O)[C@@]4(C)CC[C@H](O)C(C)(C)[C@]4(O)CC[C@@]2(C)O3)cc1 |  | 89.4 | 4.7 | 3.9 |  |  |  | Active |
| COc1ccc(-c2cc3c(c(=O)o2)C[C@@H]2[C@@]4(C)CC[C@H](O)C(C)(C)[C@@H]4CC[C@@]2(C)O3)cc1 |  | 3 | 4.7 |  | inactive |  |  |  |
| COc1ccc(-c2cc3c(c(=O)o2)C[C@]2(O)[C@@]4(C)[C@H](O)CC(=O)C(C)(C)[C@@]4(O)CC[C@@]2(C)O3)cc1 |  | 83.6 | 0 | 4.6 | inactive |  |  |  |
